Data set [1] concerns the target T1, Transcriptional regulator MvfR (Pseudomonas aeruginosa PA14) (UniProt A0A072ZLE6).
T1 sequence (whole entry): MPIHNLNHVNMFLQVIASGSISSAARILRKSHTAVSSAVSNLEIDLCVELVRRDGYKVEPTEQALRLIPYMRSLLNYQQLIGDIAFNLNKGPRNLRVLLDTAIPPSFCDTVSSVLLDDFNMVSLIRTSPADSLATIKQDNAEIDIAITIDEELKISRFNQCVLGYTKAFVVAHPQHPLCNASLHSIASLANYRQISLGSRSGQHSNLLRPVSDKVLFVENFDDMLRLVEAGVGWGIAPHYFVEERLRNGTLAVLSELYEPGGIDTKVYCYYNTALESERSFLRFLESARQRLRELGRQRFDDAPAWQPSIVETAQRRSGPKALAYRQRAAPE
Nature of the data set: Inhibition of PqsR in Pseudomonas aeruginosa PA14 harboring mCTX:PpqsA-lux fusion assessed as remaining activity at 10 uM incubated for 24 hrs by spot test relative to control. The method in brief: (§1)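 Chromosomal mCTX:PpqsA-lux reporter strain in LB, overnight culture (OD600 2.0–3.0) diluted to OD600 0.02 and mixed 1:1 with compound, final 10 μM, at least triplicate wells. Run at 37 °C for 24 h, with OD600 and luminescence read every 30 min. Luminescence/OD600 taken at the luminescence peak (8–9 h) and normalised to the 0.1% DMSO control (100%).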

In data set [2] the target is T1, Transcriptional regulator MvfR (Pseudomonas aeruginosa PA14). The experiment in a line: Inhibition of PqsR in Pseudomonas aeruginosa PAO1 L harboring mCTX:PpqsA-lux fusion protein assessed as remaining enzyme activity at 10 uM and measured every 30 mins for 24 hrs by spot test relative to control. The method in brief:
as §1

The subject of the next data set is Pseudomonas aeruginosa. Nature of the data set: Bactericidal activity against Pseudomonas aeruginosa PAO1 L assessed as inhibition of bacterial growth. It is filed as functional, organism-based.
Data set [3] deals with T2, Transcriptional regulator MvfR (Pseudomonas aeruginosa PA14, UniProt A0A072ZLE6).
T2 sequence (A0A072ZLE6 whole entry): T1 sequence (whole entry)
The experiment in a line: Inhibition of PqsR in Pseudomonas aeruginosa PAO1 L harboring mCTX:PpqsA-lux fusion protein measured every 30 mins for 24 hrs by luminescence reporter gene assay. The method in brief: (§2)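 Chromosomal mCTX:PpqsA-lux reporter strain grown overnight to OD600 2.0–3.0, diluted in LB to OD600 0.02 and mixed 1:1 with compound in LB. Ten […] serial concentrations, final 31.6 μM to 1 nM, in triplicate. Run at 37 °C for 24 h with OD600 and luminescence read every 30 min. IC50 from log concentration vs RLU/OD600 at the luminescence peak (8–9 h).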
Background: In a reporter assay the amount or activity of a reporter protein is the signal.

Data set [4] concerns the target T2, Transcriptional regulator MvfR. The experiment in a line: Inhibition of PqsR in Pseudomonas aeruginosa PA14 harboring mCTX:PpqsA-lux fusion protein measured every 30 mins for 24 hrs by luminescence reporter gene assay. The method, boiled down:
as §2

Data set [5] addresses T1, Transcriptional regulator MvfR (Pseudomonas aeruginosa PA14). The experiment in a line: Inhibition of Pseudomonas aeruginosa PAO1-L PqsR assessed as reduction in pyocyanin production by measuring pyocyanin level at 3 times IC50 incubated for 16 hrs. Also noted: scale not given: the % may be the effect or the level left.
A further data set deals with A549. Nature of the data set: Cytotoxicity against human A549 cells assessed as reduction in cell viability at 0.1 to 100 uM after 16 hrs by Alamar blue assay. The following applies: a549, 16 h, dose 0.1-100 µM. It is filed as cell-based. The method in brief:
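A549 lung epithelial cells kept in DMEM with 10% FBS and 1% penicillin-streptomycin at 37 °C, 5% CO2. Trypsinised at 80% confluence, resuspended in DMEM-F12, seeded at 10,000 cells/well, left 16 h. Compound added (0.1–100 μM), 16 h further incubation. Alamar blue for 5 h, fluorescence ex 510/em 590 nm, normalised to untreated cells.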
(The colour change of resazurin is a common sign of viable cells or microbes.)

In data set [6] the test system is Pseudomonas aeruginosa PA14 PqsR. Nature of the data set: Therapeutic index, ratio of cytotoxicity against human A549 cells to IC50 for inhibition of Pseudomonas aeruginosa PA14 PqsR. It is filed as toxicity, cell-based. The following applies: read-out: TI.
Data set [7] can be described thus: Solubility of the compound in test buffer at >100 uM. It is filed as physicochemical.
The target of data set [8] is T1, Transcriptional regulator MvfR (Pseudomonas aeruginosa PA14). The experiment in a line: Inhibition of PqsR in Pseudomonas aeruginosa PAO1 L harboring mCTX:PpqsA-lux fusion at 10 uM and measured every 30 mins for 24 hrs by spot test. The method, boiled down: as §1

The structures appear in SMILES notation. The source made the active and inactive calls. The calls are words filed in the database; no cut-off is given here.

One may read the IC50 as the point on the concentration scale where inhibition reaches its midpoint.

Regarding `O=c1c2cc(Cl)ccc2ncn1Cc1cnc(NC2CCCCC2)s1`, the Activity in [1] is more than 50%; in data set [2], 83%.
Take `CCCCc1nc(Cn2cnc3ccc(Cl)cc3c2=O)cs1`: the result in the data set with Pseudomonas aeruginosa was inactive. Further, the concentration for half-maximal inhibition (IC50) in data set [3] amounted to 1560 nM; in [4] it was 1720 nM.
With `CC(C)Cc1nc(Cn2cnc3ccc(Cl)cc3c2=O)cs1`, in the data set on Pseudomonas aeruginosa, the outcome was inactive. For the same molecule, the IC50 in [3] amounted to 1220 nM; in data set [4], 1330 nM.
For the molecule `CCCCNc1ncc(Cn2cnc3ccc(Cl)cc3c2=O)s1`, the Activity was more than 50% in data set [1] and 67% in [2].
For `CCCCCCc1nc(Cn2cnc3ccc(Cl)cc3c2=O)cs1`, the outcome in the data set on Pseudomonas aeruginosa was inactive. Further, the Activity was 36% in data set [5] and “Non-Toxic” in the data set with A549. Moreover, in data set [6], the selectivity ratio is more than 377. Also, the solubility entry in [7] is reported as “Insoluble”. Moreover, the 50% inhibitory concentration (IC50) in data set [3] worked out at 298 nM; in [4], 265 nM.
As for `NC(N)=Nc1nc(Cn2cnc3ccc(Cl)cc3c2=O)cs1`, the Activity in [1] was more than 50%; in data set [2] it was 108%.
In the case of `CC(C)c1noc(Cn2cnc3ccc(Cl)cc3c2=O)n1`, the inhibition result in data set [8] was “inactive”.
On to `O=c1c2cc(Cl)ccc2ncn1Cc1csc(/C=C/c2ccco2)n1`, for which the result with Pseudomonas aeruginosa was inactive. The 50% inhibitory concentration (IC50) in data set [3] turned out to be 2050 nM; in data set [4], 2920 nM.
Turning to `Cc1nc(Cn2cnc3ccc(Cl)cc3c2=O)cs1`, the Activity in data set [1] is more than 50%; in data set [2], 83%.
On to `CCCCCc1nc(Cn2cnc3ccc(Cl)cc3c2=O)cs1`, for which, in the data set on Pseudomonas aeruginosa, the outcome was inactive. The Activity in [5] is 23%; in the data set on A549, “Non-Toxic”. Further, in data set [6], the selectivity ratio was more than 292. The solubility result in data set [7] is reported as “Insoluble”. Also, the values for the IC50 in data set [3] and in data set [4] were 313 nM and 342 nM, respectively.
On to `O=c1c2cc(Cl)ccc2ncn1Cc1csc(-c2ccccc2)n1`, for which the outcome in the data set with Pseudomonas aeruginosa was inactive. Also, the IC50 in data set [3] stood at 244 nM; in data set [4] it was 123 nM.
With `CC(C)(C)c1nc(Cn2cnc3cc(Cl)ccc3c2=O)cs1`, the outcome in the data set with Pseudomonas aeruginosa was inactive. Also, in data set [1], the Activity is more than 50%. The half-maximal inhibitory concentration (IC50) in data set [3] amounted to 2940 nM.
With `CN(CCO)c1ncc(Cn2cnc3ccc(Cl)cc3c2=O)s1`, the Activity in [1] is more than 50%; in [2], 101%.
For `CC1CCN(c2ncc(Cn3cnc4ccc(Cl)cc4c3=O)s2)CC1`, the Activity in data set [1] is more than 50%; in [2], 72%.
With `COCCNc1ncc(Cn2cnc3ccc(Cl)cc3c2=O)s1`, the Activity in data set [1] was more than 50%; in [2] it was 85%.
For `CCCCCc1nc(Cn2cnc3cc(Cl)ccc3c2=O)cs1` the same measures were more than 50% and 106%.
Consider `CCCC(C)c1nc(Cn2cnc3ccc(Cl)cc3c2=O)cs1` (configuration not stated), for which the result in the data set on Pseudomonas aeruginosa was inactive. For the same molecule, the concentration for half-maximal inhibition (IC50) came to 1110 nM in [3] and 646 nM in [4].
In the case of `CC(C)CCc1nc(Cn2cnc3ccc(Cl)cc3c2=O)cs1`, in the data set with Pseudomonas aeruginosa, the outcome was inactive. Also, the IC50 turned out to be 1360 nM in data set [3] and 683 nM in data set [4].
With `CCc1nc(Cn2cnc3ccc(Cl)cc3c2=O)cs1`, the Activity was more than 50% in data set [1] and 79% in [2].
`CC(C)c1nc(Cn2cnc3cc(F)ccc3c2=O)cs1`: the IC50 in [3] amounted to 13200 nM.
As for `N#CCc1nc(Cn2cnc3ccc(Cl)cc3c2=O)cs1`, the Activity is more than 50% in [1] and 104% in [2].
As for `O=c1c2cc(Cl)ccc2ncn1Cc1cnc(Cl)s1`, the Activity in data set [1] was more than 50%; in data set [2], 95%.
Turning to `COCCNc1nc(Cn2cnc3ccc(Cl)cc3c2=O)cs1`, the results for the Activity in [1] and in [2] were more than 50% and 85%, respectively.
On to `CCCCNc1nc(Cn2cnc3ccc(Cl)cc3c2=O)cs1`, for which the result in the data set with Pseudomonas aeruginosa was inactive. In addition, the Activity in data set [1] is more than 50%. In data set [3], this molecule yielded a concentration for half-maximal inhibition (IC50) of 3540 nM.
With `CC(C)(C)c1nc(Cn2cnc3ccc(Cl)cc3c2=O)cs1`, the result in the data set with Pseudomonas aeruginosa was inactive. Besides, the concentration for half-maximal inhibition (IC50) stood at 397 nM in [3] and 650 nM in [4].
Regarding `CC(C)c1ncc(Cn2cnc3ccc(Cl)cc3c2=O)s1`, the Activity in [1] was more than 50%; in [2], 65%.
Turning to `O=c1c2cc(Cl)ccc2ncn1Cc1csc(-c2ccc([N+](=O)[O-])cc2)n1`, the results for the Activity in data set [1] and in data set [2] were more than 50% and 89%, respectively.
For the molecule `CCC(C)Cc1nc(Cn2cnc3ccc(Cl)cc3c2=O)cs1` (configuration not stated), in the data set on Pseudomonas aeruginosa, the outcome was inactive. In addition, the values for the IC50 in data set [3] and in data set [4] were 1570 nM and 639 nM, respectively.
`CC(C)c1nc(Cn2cnc3ccc(Cl)cc3c2=O)cs1`: the outcome with Pseudomonas aeruginosa was inactive. Besides, the IC50 in data set [3] was 1050 nM; in data set [4], 1580 nM.
As to `O=c1c2cc(Cl)ccc2ncn1Cc1csc(-c2ccco2)n1`, the outcome with Pseudomonas aeruginosa was inactive. The IC50 in data set [3] came out at 1330 nM; in data set [4] it was 1310 nM.
`O=c1c2cc(Cl)ccc2ncn1Cc1csc(C(F)(F)F)n1`: the results for the Activity in [1] and in data set [2] were more than 50% and 52%, respectively.
